Measured values gathered from unrelated publications.
Each line is one published result; the experiments were not run side by side.
BRD9: Bromodomain-containing protein 9 (BRD9, Homo sapiens, UniProt Q9H8M2)

Cc1ncc(-c2cc3cc(-c4c(C)ccc(O)c4C)cnc3[nH]2)cn1 — inhibition (Membrane-associated tyrosine- and threonine-specific cdc2-inhibitory kinase (PKMYT1, Homo sapiens, UniProt Q99640); cell-free assay; TR-FRET; 10 µM): 101%
COc1cc(-c2cc(C(C)=O)n3ccccc23)c(OC)cc1CN(C)C — ΔTm (BRD9; thermal stability; DSF; 200 µM): 12.5 °C
C1=C/COCc2cc(ccc2OCCN2CCCC2)Nc2nccc(n2)-c2cccc(c2)COC/1 — remaining binding (Activin receptor type-2A (ACVR2A, Homo sapiens, UniProt P27037); binding; 0.1 µM): 83%
Cc1cc(O)c(-c2ccc([C@@H](C)CN(C)C)cc2)c2c1[nH]c(=O)c1sccc12 — inhibition (G protein-coupled receptor kinase 5 (GRK5, Homo sapiens, UniProt P34947); enzyme activity; inhibitor; 0.1 µM): -6.65%
CCCCC(=O)Nc1ccc(-c2ccc3ncn(CCC)c(=O)c3c2)cn1 — remaining binding (Bone morphogenetic protein receptor type-1A (BMPR1A, Homo sapiens, UniProt P36894); binding; competition with immobilised ligand; 0.5 µM): 84%
NC/C(=C\F)COc1cccc(Cn2c(=S)[nH]c(=O)c3[nH]cnc32)c1 — inhibition (Histamine H3 receptor (HRH3, Homo sapiens, UniProt Q9Y5N1); ligand displacement; radioligand; 10 µM): < 50%
COc1cc(-c2cc(C(C)=O)n3ccccc23)c(OC)cc1Cn1ccnc1 — ΔTm (BRD9; thermal stability; DSF; 200 µM): 11.8 °C
COc1ccc2oc(-c3ccc4nc(N)oc4c3)c/c(=N\c3ccccc3NC(=O)CCN)c2c1 — remaining binding (Serine/threonine-protein kinase 35 (STK35, Homo sapiens, UniProt Q8TDR2); binding; 1 µM): 104%
COc1cc(-c2cc(C(C)=O)n3ccccc23)c(OC)cc1C(=O)N1CCOCC1 — ΔTm (BRD9; thermal stability; DSF; 200 µM): 13.8 °C
CCN1/C(=C/C(C)=O)Sc2ccc(F)cc21 — inhibition (D(1B) dopamine receptor (DRD5, Homo sapiens, UniProt P21918); ligand displacement; radioligand; 10 µM): 2.77%
